# Rows were chosen to be rich in hits. Some 2% of all compounds tested hit in one or more screens of this group.
# MEX-5 binding = MEX-5 zinc finger RNA-binding disruptors – biochemical, C. elegans, fluorescence polarization, MLPCN library, primary screen; MEX-5/FITC-TCR2 RNA binding; active compounds read low; activity score (negative = inhibition of binding), % at 10 µM; AID 1832, 2009; Zinc finger protein mex-5 (Caenorhabditis elegans), Q9XUB2; 0.38% of 300,000 active;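 active = inhibition past about -25% in most replicates, and total fluorescence under double the plate's negative control median, limit read from the data; inconclusive = replicates evenly split on the limit, or fluorescence at least double controls; inactive = too little inhibition in most replicates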;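 also: 0% = DMSO and -100% = 5 µM competing unlabeled TCR2 RNA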
# Runt-CBFb FRET = inhibitors of RUNX1 Runt–CBFb binding, primary screen, biochemical, FRET, Cerulean-Runt, Venus-CBFb, uHTS; 0.46% of 220,000 active; inhibition, % at 20 µM; Cerulean-Runt/Venus-CBFb FRET ratio 530/480, 1 h; AID 1496, 2009;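 active = inhibition over about 50% at 20 µM in the single-dose screen, limit read from the data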;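 also: 0% = DMSO wells and 100% = excess unlabeled CBFb competitor control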
# Target sequence (Q01196 whole entry, looked up): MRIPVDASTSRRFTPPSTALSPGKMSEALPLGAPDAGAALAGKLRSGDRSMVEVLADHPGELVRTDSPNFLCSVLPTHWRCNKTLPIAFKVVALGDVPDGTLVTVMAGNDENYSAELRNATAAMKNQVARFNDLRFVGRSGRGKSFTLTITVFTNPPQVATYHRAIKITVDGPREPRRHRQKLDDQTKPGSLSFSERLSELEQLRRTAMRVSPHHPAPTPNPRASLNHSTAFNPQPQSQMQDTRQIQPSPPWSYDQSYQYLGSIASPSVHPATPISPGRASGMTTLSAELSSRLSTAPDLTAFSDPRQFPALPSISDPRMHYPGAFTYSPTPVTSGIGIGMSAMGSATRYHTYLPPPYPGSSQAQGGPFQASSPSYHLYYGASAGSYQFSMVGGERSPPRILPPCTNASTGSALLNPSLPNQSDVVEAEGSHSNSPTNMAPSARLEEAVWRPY
# Target sequence (Q13951 whole entry, looked up): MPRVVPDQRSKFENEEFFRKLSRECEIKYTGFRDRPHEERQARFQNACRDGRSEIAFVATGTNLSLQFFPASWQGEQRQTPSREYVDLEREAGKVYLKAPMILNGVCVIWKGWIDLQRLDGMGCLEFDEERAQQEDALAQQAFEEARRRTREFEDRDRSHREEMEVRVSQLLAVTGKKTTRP
#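 Assay system: Cerulean-Runt domain fusion protein, energy donor; Signal: fluorescence energy transfer, 422 nm excitation, 530/480 nm emission; Timing: 1 h compound exposure, room temperature; Control set: unlabeled CBFb; Medium: Tris buffer pH 7.5 with salts and BSA; Compound: single test concentration of 20 µM, 1% DMSO final; Probe or stimulus: Venus-CBFb 100 nM.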
# PKD1 kinase inh = inhibitors of human PKD1 kinase, biochemical, fluorescence polarization; PKD1 kinase fluorescence polarization assay; 0.056% of 200,000 active; inhibition, % (test concentration not listed)
# EBV gp42 inh = Epstein-Barr virus gp42 inhibitors, primary screen, biochemical, uHTS, fluorescence polarization. Glycoprotein 42 (Epstein-Barr virus (strain AG876)), Q1HVG2. Fluorescence polarization binding assay, mP read-out. inhibition, % (tested at 21.74 µM). 0.42% of 220,000 active. AID 1085, 2008
# Runt-SMMHC FRET = inhibitors of RUNX1 Runt–CBFb-SMMHC binding, primary screen, biochemical, FRET, Cerulean-Runt, Venus-CBFb-SMMHC, uHTS; Runt-related transcription factor 1 (Homo sapiens) + Core-binding factor subunit beta …; AID 1434, 2008; 0.74% of 220,000 active; Cerulean-Runt/Venus-CBFb-SMMHC FRET ratio 530/480, 1 h; inhibition, % at 20 µM;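 active = mean inhibition across duplicate retests at 20 µM reaching about 50%, limit read from the data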;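 also: 0% = DMSO wells and 100% = wells with excess untagged CBFb-SMMHC; inhibitors lower the FRET ratio by blocking Runt binding to CBFb-SMMHC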
# RanGTP-Impb inh = inhibitors of RanGTP-importin-beta interaction, primary screen, biochemical, FRET, CFP-Ran, YFP-importin-beta, homogeneous; cell-free CFP-Ran/YFP-importin-beta FRET ratio; inhibition, % (concentration not given with the values); Ran GTPase (GTP-bound) - importin-beta complex; 1.1% of 300,000 active;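 active = more than half of the replicate wells show a fall in the fluorescence ratio signal beyond about 16%, limit read from the data, passing the limit was not always enough; inconclusive = exactly half of the replicate wells pass the set limit; inactive = fewer than half of replicates pass the limit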;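 also: 0% = DMSO wells and 100% = Ran loaded with GDP instead of GTP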
# An asterisk follows results filed as active; ? = inconclusive; . = no result shown. Rule as the data show it, unless noted: active = inhibition above about 50%; inactive = the rest.
SMILES,MEX-5 binding,Runt-CBFb FRET,PKD1 kinase inh,EBV gp42 inh,Runt-SMMHC FRET,RanGTP-Impb inh
N#Cc1c2c(c(NCc3cccnc3)n3c1nc1ccccc13)CCC2,-4,23,-11,-19,.,?
N=c1c(S(=O)(=O)c2ccc(Cl)cc2)cc2c(=O)n3ccccc3nc2n1CCc1ccccc1,-63*,.,.,.,.,50*
COc1ccccc1-n1c([S-])c(C(=O)Nc2ccccc2C(F)(F)F)[n+]2ccc(C(=O)NCCO)cc12,-2,6,-5,-16,2,20*
COc1ccc(OC)c(/C=N/NC(=O)c2ccc(=O)[nH]n2)c1,-4,1,.,-18,0,5
Cn1nc(-c2ccc(Cl)cc2)nc2c(=O)n(C)c(=O)nc1-2,-41*,-17,3,54*,-51,-16
CN(C)C1(CNC(=O)C2CCN(S(=O)(=O)c3cc(Cl)ccc3Cl)CC2)CCCCC1,3,.,.,.,.,1
Cc1ccc(-c2nc(CS(=O)(=O)CC(=O)N3CCN(C)CC3)c(C)o2)cc1,-3,.,.,.,.,158*
O=C(O)CSc1cc(NS(=O)(=O)c2ccc(Cl)cc2)c2ccccc2c1O,0,.,.,.,.,-4
COc1ccc(CCn2c(=N)c(C(=O)NC3CCCC3)cc3c(=O)n4ccccc4nc32)cc1,1,.,.,.,.,-2
CCn1c(=N)c(C(=O)NC)cc2c(=O)n3cccc(C)c3nc21,.,19,.,-9,58*,.
Cc1c(OCC(=O)NCc2cccnc2)ccc2c3c(c(=O)oc12)CCCC3,3,.,.,.,.,1
CNC(=O)COC(=O)c1ccc2c(c1)S(=O)(=O)c1ccccc1C2=O,0,.,.,.,.,-2
O=C(NC(=S)N1CCCCC1c1cccnc1)c1ccc(Br)cc1 (stereo not drawn),-3,.,.,.,.,33*
N#C/C(=C\c1cn(CCOc2ccccc2)c2ccccc12)C(=O)NCc1ccco1,-9,-18,-1,1,-10,7
Cc1ccc(S(=O)(=O)c2c(N)n(CCCO)c3nc4ccccc4nc23)cc1,-2,9,-8,-8,29,8
CC1CC(C)CN(S(=O)(=O)CC23CCC(CC2=O)C3(C)C)C1 (stereo not drawn),2,.,.,.,.,1
CCCn1cc(CN2CCC(n3nccc3NC(=O)c3ccccc3)CC2)c(C)n1,-2,.,.,.,.,0
CC1Cn2c(nc3sc4c(c3c2=O)CC(C)(C)OC4)N1CCO (stereo not drawn),-1,.,.,.,.,0
CC(OC(=O)c1cccc(O)c1)C(=O)N(C)Cc1ccccc1 (stereo not drawn),-2,.,.,.,.,7
O=C(CCn1c(=O)c2ccccc2n(Cc2cc(=O)n3ccccc3n2)c1=O)NCc1ccco1,-1,-1,-1,6,4,-1
O=C1CC(C(=O)N2CCN(c3ccccc3O)CC2)CN1Cc1ccccc1 (stereo not drawn),-1,.,.,.,.,8
COc1cc(C2SCC(=O)N2Cc2ccccc2)ccc1O (stereo not drawn),1,.,.,.,.,17*
CCOc1ccc(C2C(C(=O)c3ccco3)=C(O)C(=O)N2CCCn2ccnc2)cc1OC (stereo not drawn),-3,.,.,.,.,2
COC(=O)C1=CN(CCCN2CCCC2=O)C=C(C(=O)OC)C1c1cccs1,-1,24,-3,-7,87*,?
COc1cc(SC)ccc1C(=O)N(Cc1ccccc1)c1ccccn1,-1,1,.,-9,-1,-1
SMILES,MEX-5 binding,Runt-CBFb FRET,PKD1 kinase inh,EBV gp42 inh,Runt-SMMHC FRET,RanGTP-Impb inh
Cc1ccc(C(CC(=O)O)NC(=O)CN2C(=O)c3ccccc3C2=O)cc1 (stereo not drawn),-1,.,.,.,.,70*
CCOC(=O)N1CCN(S(=O)(=O)N2CCCC(C(=O)NC(C)c3ccccc3)C2)CC1 (stereo not drawn),2,.,.,.,.,3
NC(=S)n1[nH]c(-c2ccc([N+](=O)[O-])cc2)c(N=Nc2ccc(O)cc2)c1=O,-3,6,5,19,-1,?
COc1ccc(Cl)cc1NS(=O)(=O)c1cc(Cl)ccc1OC,-1,1,1,-8,-5,-1
COC(=O)c1c(C(=O)OC)c(-c2ccccc2)n2c1CS(=O)(=O)C2,1,1,-12,16,-1,22*
CN(CCC#N)c1ccc(/C=C(\C#N)c2ccccn2)cc1,-17,4,-13,12,79*,-27
COc1ccc(C2C3=C(CC(C)(C)CC3=O)N(CC(=O)O)C3=C2C(=O)CC(C)(C)C3)cc1OC,-2,.,.,.,.,0
Cc1ccc(-c2nnn(CC(=O)N(CC(=O)NC3CCCC3)c3ccccc3F)n2)o1,0,.,.,.,.,0
COC(=O)c1c(NC(=O)C2CCCCC2)sc2c1CCN(C(C)C)C2,1,.,.,.,.,57*
Cn1cc(/C=C/C(=O)c2ccccc2)c2ccccc21,1,0,.,-32,5,36*
COC(=O)Cn1c(=O)c2c(n(Cc3ccccc3)c1=O)N/C(=C/c1ccc(OC)cc1)C2=O,-2,-20,.,-18,30,20*
COCCn1c(-c2ccco2)nc2nc3ccccc3nc21,-5,8,-1,-5,66*,19*
CNC(=O)c1c(NC(=O)c2ccc(S(=O)(=O)N3CCCC3)cc2)sc2c1CCN(C(C)C)C2,-1,.,.,.,.,13
Cc1cc(C)c(S(=O)(=O)Nc2cc(SCC(=O)O)c(O)c3ccccc23)cc1C,-56*,28,-9,-1,2,-2
Cc1cc(Br)cc(Br)c1OCC(=O)NNC(=O)Nc1ccccc1,1,.,.,.,.,4
Cc1nc(-c2ccccc2)sc1C(=O)NN,1,1,1,-7,-1,3
CNC(=O)c1c(NC(=O)c2ccc(S(=O)(=O)N3CCCCC3C)cc2)sc2c1CCN(C)C2 (stereo not drawn),-26*,.,.,.,.,50*
CSc1nsc(N/N=C/c2ccc3c(c2)OCO3)c1C#N,-5,14,1,1,16,20*
C/C(O)=c1/ccc2cccc3nc(C)nc1c23,-41*,-13,-7,110*,.,54*
COCCNC(=O)CSc1nc2cc(OC)c(OC)cc2c(=O)n1CCC1=CCCCC1,0,-1,-3,-14,0,7
CC1CCc2nn(CC(=O)NCCN3CCCCC3C)cc2C1 (stereo not drawn),-35*,-1,-2,5,6,-3
COCCNc1c2c(c(C#N)c3nc4ccccc4n13)CCCC2,1,36,1,-16,75*,21*
Oc1cccc(/C=N/NC(=S)Nc2cccnc2)c1O,-12,8,3,-1,-2,0
CCc1ccc(/C=C2\Oc3cc(OC(=O)N4CCOCC4)ccc3C2=O)cc1,2,0,-5,-11,11,2
Cn1c(=O)c(-c2cc(=O)[nH][nH]2)c(O)c2ccccc21,-30*,2,18,-4,2,2
